Source: ChEMBL document CHEMBL3351517, “Psychrophilins E-H and versicotide C, cyclic peptides from the marine-derived fungus Aspergillus versicolor ZLN-60” (J Nat Prod, 2014)
Active and inactive are the calls of the source. No cut-off for these calls is given here. Positions of bridges follow the written chain, without caps; N, C: chain ends. Non-standard residues stand in square brackets, D forms with d. Residues, ends and D or L forms follow the SMILES beside them. NMeW = CN[C@@H](Cc1c[nH]c2ccccc12)C(=O)O; 2Abz = Nc1ccccc1C(=O)O

Columns and labels:
Assay type in all cases: functional, cell-based
[1] = system: A549; assay: Cytotoxicity against human A549 cells by SRB assay
[2] = system: HeLa; assay: Cytotoxicity against human HeLa cells by SRB assay
[3] = system: SMMC-7721; assay: Cytotoxicity against human SMMC7721 cells by SRB assay
[4] = system: HepG2; assay: Lipid-lowering activity in human HepG2 cells assessed as reduction in oleic acid-elicited intracellular lipid accumulation at 10 uM after 6 hrs by Oil Red O staining method
Procedure, shortened: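 HepG2 cells were kept in DMEM with 10% FBS and penicillin/streptomycin (100 μg/mL). At 70−80% confluence, cells were loaded with oleic acid (100 μM in DMEM) for 12 h. They were then exposed to test agent (10 μM) in DMEM/100 μM oleic acid for a further 6 h. Simvastatin served as positive control and DMEM/oleic acid as blank. Lipid was read by Oil Red O staining.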

Structure (SMILES): CC(=O)N(C)[C@H]1Cc2cn(c3ccccc23)C(=O)c2ccccc2NC(=O)[C@@H]2CCCN2C1=O (Ac-[NMeW]-Pro-[2Abz]; lactam 1-C)
- IC50 [1]: > 100 µM
- IC50 [2]: > 100 µM
- IC50 [3]: > 100 µM

Structure (SMILES): CC(=O)N(C)[C@@H]1C(=O)N2CCC[C@H]2C(=O)Nc2ccccc2C(=O)n2cc(c3ccccc32)[C@H]1O
- IC50 [1]: > 100 µM
- IC50 [2]: > 100 µM
- IC50 [3]: > 100 µM
- Activity [4]: Active

Structure (SMILES): CC(=O)N(C)[C@@H]1C(=O)N2CCC[C@H]2C(=O)Nc2ccccc2C(=O)n2cc(c3c(O)cccc32)[C@H]1O
- IC50 [1]: > 100 µM
- IC50 [2]: > 100 µM
- IC50 [3]: > 100 µM

Structure (SMILES): CC(=O)N[C@H]1Cc2cn(c3ccccc23)C(=O)c2ccccc2NC(=O)[C@@H]2CCCN2C1=O (Ac-Trp-Pro-[2Abz]; lactam 1-C)
- IC50 [1]: > 100 µM
- IC50 [2]: > 100 µM
- IC50 [3]: > 100 µM
